Most compounds without a hit are left out; they make up all but 1.5% or so of the library.
Rpn11 inh: Rpn11 (PSMD14) deubiquitinase inhibitors, primary screen, biochemical, fluorescence polarization, uHTS | 360,000 tested, 0.59% active | calls only at 20 µM | human 26S proteasome, Ub4-pepOG fluorescence polarization; 20S core pre-blocked with epoxomicin;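 active = inhibition at 20 µM, scaled to each plate's controls, above about 33%, limit read from the data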
HNF4A DNA FP: change in binding of human HNF4A to DNA, primary screen, biochemical, fluorescence polarization, FITC-DNA. Hepatocyte nuclear factor 4-alpha (Homo sapiens), P41235. 1 h. activity change, % at 10 µM. 360,000 tested, 0.3% active. AID 1224865, 2016; in the data active = activity change above about 30%, passing the limit was not always enough
TPT1 inh: Candida albicans TPT1 enzyme inhibitors, primary screen, biochemical, fluorescence polarization | tRNA 2'-phosphotransferase TPT1 (Candida albicans SC5314) | recombinant caTPT1, FP RNA substrate dephosphorylation | inhibition, % at 5 µM | 300,000 tested, 0.81% active | AID 1962, 2009;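 active = inhibition above the mean of all tested compounds plus 3 SD, set per screening campaign, cut at about 24% in these data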
CSN deneddyl inh: inhibitors of CSN-mediated cullin deneddylation, primary screen, biochemical, fluorescence polarization, uHTS. COP9 signalosome complex subunit 5 (Homo sapiens), Q92905. inhibition, % at 12.5 µM. AID 651999, 2013. Purified CSN, SCF-Nedd8-OG deneddylation. 360,000 tested, 0.38% active;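 active = pattern-corrected inhibition above about 35%, with an unprinted fluorescence ratio check between 0.5 and 1.5, limit read from the data, passing the limit was not always enough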
Target sequence (Q92905 whole entry, looked up, one chain of several): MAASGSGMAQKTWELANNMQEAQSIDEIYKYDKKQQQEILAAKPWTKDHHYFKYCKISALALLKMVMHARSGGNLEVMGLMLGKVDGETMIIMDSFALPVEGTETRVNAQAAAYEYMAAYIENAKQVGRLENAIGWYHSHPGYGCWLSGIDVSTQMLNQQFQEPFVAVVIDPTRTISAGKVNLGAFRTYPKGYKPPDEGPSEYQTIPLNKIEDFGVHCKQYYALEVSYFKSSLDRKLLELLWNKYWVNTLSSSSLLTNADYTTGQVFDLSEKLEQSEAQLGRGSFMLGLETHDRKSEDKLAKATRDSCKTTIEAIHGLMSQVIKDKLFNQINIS
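Material: purified human Csn5 enzyme expressed in HEK293T cells / Medium: Tris buffer pH 7.5, NaCl, DTT, Tween-20, trehalose, ovalbumin / Compound dosing: 12.5 µM single point / Schedule: 90 min incubation of compound, enzyme and substrate at room temperature / Signal: fluorescence polarization of the substrate / Control set: no-enzyme wells high, enzyme-with-substrate wells low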
Rpn11 inh conf: Rpn11 (PSMD14) deubiquitinase inhibitors, confirmation, biochemical, fluorescence polarization, single concentration | shares compounds with Rpn11 inh | inhibition, % at 20 µM | 1,900 tested, 29% active | AID 602318, 2012 | purified human 26S proteasome, Ub4-pepOG fluorescence polarization; proteasome pretreated with epoxomicin
MMP-2 inh: MMP-2 enzyme inhibition, confirmation, counter-screen for RPN11 inhibitor project, biochemical, fluorescence, single concentration; 1,900 tested, 4% active; shares compounds with Rpn11 inh; AID 602330, 2012; inhibition, % at 20 µM; recombinant MMP-2, FRET peptide cleavage fluorescence;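 also: human MMP-2 activated beforehand with APMA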
Thrombin inh: bovine thrombin protease inhibition, confirmation, counter-screen for Rpn11 inhibitor project, biochemical, fluorescence polarization, single concentration; shares compounds with Rpn11 inh; 1,900 tested, 13% active; bovine thrombin cleavage of Ub4-pepOG; inhibition, % at 20 µM; AID 602333, 2012;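 active = mean inhibition at least 40% at 20 µM, or signal 3 deviations below plate average, so some actives read negative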
Of the large screens only hits and unclear results are named; the others gave an inactive call (follow-up assays come after a bar, where shown). Rule as the data show it, unless noted: active = inhibition above about 40%; inactive = the rest.

Cc1ccc2nc(NC(=O)c3ccc(-c4nc5ccccc5s4)s3)sc2c1	Rpn11 inh active, HNF4A DNA FP 69, CSN deneddyl inh 52 | Rpn11 inh conf inactive | MMP-2 inh inactive | Thrombin inh inactive
Cc1cccc(-n2c(C)cc(/C=C3/C(=N)N4C(c5ccccc5)=CSC4=NC3=O)c2C)c1	Rpn11 inh active | Rpn11 inh conf inactive | MMP-2 inh inactive | Thrombin inh inactive
CC(=O)c1cccc(NC(=O)CCc2nc3sc4c(c3c(=O)[nH]2)CCCC4)c1	Rpn11 inh active | Rpn11 inh conf 55.1 | MMP-2 inh inactive | Thrombin inh 41.2
COc1cc(NC(=O)CCn2c(=S)[nH]c3ccccc3c2=O)cc(OC)c1OC	Rpn11 inh active (no result: TPT1 inh) | Rpn11 inh conf 102.7 | MMP-2 inh inactive | Thrombin inh inactive
CCc1ccc(NC(=O)C2CCN(S(=O)(=O)c3ccc4c(c3)NC(=O)C(C)S4)CC2)cc1 (centres undefined)	Rpn11 inh active | Rpn11 inh conf 87.4 | MMP-2 inh inactive | Thrombin inh inactive
Cc1onc(-c2c(F)cccc2Cl)c1C(=O)OCC(=O)c1c[nH]c2ccccc12	Rpn11 inh active | Rpn11 inh conf inactive | MMP-2 inh inactive | Thrombin inh inactive
CC(C)(C)C(=O)Nc1ccc(N2CCN(c3ccc(C(F)(F)F)cn3)CC2)nc1	none
CSc1ccc(C2C(C#N)=C(N)N(c3ccccc3)C3=C2C(=O)CCC3)cc1 (centres undefined)	none
COc1cc(CC(=O)N2CCN(S(=O)(=O)c3ccc(C(C)C)cc3)CC2)cc(OC)c1OC	none (no result: TPT1 inh)
CCC(CC)c1nc2cc(OC)c(OC)cc2c(=O)o1	Rpn11 inh active | Rpn11 inh conf inactive | MMP-2 inh inactive | Thrombin inh inactive
Cc1ccsc1C1C(C(=O)O)c2ccccc2C(=O)N1C (centres undefined)	Rpn11 inh active | Rpn11 inh conf inactive | MMP-2 inh inactive | Thrombin inh inactive
CCC(C)c1ccccc1NC(=O)CN(CC)CC(=O)Nc1ccc2c(c1)OCCO2 (centres undefined)	none (no result: TPT1 inh)
CCOc1cc(CN2CCC(N3CCC(C(=O)NC4CC4)CC3)CC2)ccc1O	none (no result: TPT1 inh)
CCOC(=O)C1CCN(C(=O)CCc2nc3sc4c(c3c(=O)[nH]2)CCCC4)CC1	Rpn11 inh active | Rpn11 inh conf 66.8 | MMP-2 inh inactive | Thrombin inh 46.5
NC1=NC(=O)/C(=C/c2cn(CCC(=O)O)nc2-c2ccc(F)cc2)S1	none
Cc1cc(-c2cc(C(=O)O)c3ccccc3n2)c(C)s1	Rpn11 inh active | Rpn11 inh conf inactive | MMP-2 inh inactive | Thrombin inh inactive
O=C(C[C@H]1C=C[C@H](NC(=O)c2ccccn2)[C@@H](CO)O1)NCc1cc(F)cc(F)c1	none (no result: Rpn11 inh, TPT1 inh)
CC(C)(C)OC(=O)N1CCN(c2ccc(NC(=O)c3ccco3)cc2)CC1	none (no result: TPT1 inh)
COc1ccc(Cl)cc1NC(=O)c1cc(-c2ccco2)on1	Rpn11 inh active | Rpn11 inh conf inactive | MMP-2 inh inactive | Thrombin inh inactive
COc1ccc(NC(=O)c2cc(OC)c(OC)cc2OC)c(S(=O)(=O)N2CCOCC2)c1	Rpn11 inh active | Rpn11 inh conf inactive | MMP-2 inh inactive | Thrombin inh inactive
CCOc1ccc(OCCC(=O)NNC(=O)c2ccccc2Cl)cc1	none
COc1ccc(-c2[nH]c(-c3ccc(SC)cc3)nc2SCC(=O)Nc2nccs2)cc1	Rpn11 inh active | Rpn11 inh conf 86.8 | MMP-2 inh inactive | Thrombin inh 62.7
COc1ccc(CNc2oc(-c3cccc4ccccc34)nc2P(=O)(OC)OC)cc1	none
Cc1nc(SCc2nc3ccc(C(F)(F)F)cc3[nH]2)c2oc3ccccc3c2n1	none (no result: TPT1 inh)
COC(=O)CCC(=O)N1CCCC(N2CCN(c3ccc(OC)cc3)CC2)C1 (centres undefined)	Rpn11 inh active | Rpn11 inh conf inactive | MMP-2 inh inactive | Thrombin inh inactive

Screening data deposited in PubChem BioAssay by several laboratories.
